Laboratory results reported in ChEMBL document CHEMBL1128260, “3-deaza- and 7-deaza-5'-noraristeromycin and their antiviral properties” (1995).
≈ marks a conversion by molar mass, not a printed value.

Legend:
Type in all cases: functional
HeLa [1] = experiment: The minimum inhibitory concentration required to reduce Vesicular Stomatitis Virus induced cytopathicity by 50% in HeLa cells; settings: Homo sapiens
Outline: (§1)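 Confluent cell monolayers in microtiter trays were inoculated with 100 CCID50 of virus and allowed 1 h adsorption, then residual virus was removed. Cultures were incubated with varying compound concentrations (400, 200, 100, ... µg/mL). Cytopathicity was scored once it was complete in the untreated infected controls. The value is the concentration reducing virus-induced cytopathicity by 50%.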

CCRF-CEM [2] = experiment: The minimum inhibitory concentration required to reduce HIV-2(ROD) virus induced cytopathicity by 50% was measured on CEM cells; settings: Homo sapiens
Outline: (§2)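 CEM cells at 250,000-300,000 cells/mL were infected with HIV-1 (IIIB) or HIV-2 (ROD) at 100 CCID50/mL. The infected suspension was added to serial compound dilutions and incubated 4 days at 37 °C. Cultures were then examined for syncytium (giant cell) formation, and the 50% inhibitory concentration was recorded.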

HeLa [3] = experiment: Tested for concentration required to cause a microscopically detectable alteration of HeLa cell morphology; settings: Homo sapiens; read-out: MIC50
Outline: (§3)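 Confluent E6SM, HeLa, Vero or MDCK cell cultures exposed to varying test-compound concentrations and examined microscopically. The value is the concentration causing a microscopically detectable alteration of normal cell morphology.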

HEL [4] = experiment: The minimum inhibitory concentration required to reduce CMV(Davis) virus induced cytopathicity by 50% was measured on HEL cells; settings: Homo sapiens; outline: as §1
MDCK [5] = experiment: The minimum inhibitory concentration required to reduce Influenza B virus induced cytopathicity by 50% was measured on MDCK cells; settings: Canis lupus familiaris; outline: as §1
Vero [6] = experiment: The minimum inhibitory concentration required to reduce Arenavirus (Junin) induced cytopathicity by 50% was measured on Vero cells; settings: Chlorocebus sabaeus; outline: as §1
MDCK [7] = experiment: Tested for the concentration required to cause a microscopically detectable alteration of MCDK cell morphology; settings: Canis lupus familiaris; read-out: MIC50; outline: as §3
Vero [8] = experiment: The minimum inhibitory concentration required to reduce Sindbis virus ([…]) induced cytopathicity by 50% in Vero cells; settings: Chlorocebus sabaeus; outline: as §1
CCRF-CEM [9] = experiment: Tested for concentration required to cause a microscopically detectable alteration of CEM cell morphology; settings: Homo sapiens
HEL [10] = experiment: The minimum inhibitory concentration required to reduce VZV(YS) virus induced cytopathicity by 50% was measured on HEL cells; settings: Homo sapiens; outline: as §1
CCRF-CEM [11] = experiment: The minimum inhibitory concentration required to reduce HIV-1(IIIB) virus induced cytopathicity by 50% was measured on CEM cells; settings: Homo sapiens; outline: as §2
HeLa [12] = experiment: The minimum inhibitory concentration required to reduce Coxsackie B4 virus induced cytopathicity by 50% in HeLa cells.; settings: Homo sapiens; outline: as §1
E6SM [13] = experiment: The minimum inhibitory concentration required to reduce Vaccinia virus induced cytopathicity by 50% in E6SM cells; settings: Homo sapiens; outline: as §1
E6SM [14] = experiment: The minimum inhibitory concentration required to reduce HSV-2(G) virus induced cytopathicity by 50% was measured on E6SM cells; settings: Homo sapiens; outline: as §1
E6SM [15] = experiment: The minimum inhibitory concentration required to reduce Vesicular Stomatitis Virus induced cytopathicity by 50% in E6SM cells; settings: Homo sapiens; outline: as §1
[16] = system: Respiratory syncytial virus; experiment: The minimum inhibitory concentration required to reduce RSV(Long) virus induced cytopathicity by 50% in HeLa cells; settings: human respiratory syncytial virus; outline: as §1
Vero [17] = experiment: The minimum inhibitory concentration required to reduce Parainfluenza virus type 3(ATCC VR-93) induced cytopathicity by 50% in Vero cells; settings: Chlorocebus sabaeus; outline: as §1
Vero [18] = experiment: The minimum inhibitory concentration required to reduce forest virus (ATCC VR-67) induced cytopathicity by 50% in Vero cells; settings: Chlorocebus sabaeus; outline: as §1
MDCK [19] = experiment: The minimum inhibitory concentration required to reduce Influenza A virus induced cytopathicity by 50% was measured on MDCK cells; settings: Canis lupus familiaris; outline: as §1
E6SM [20] = experiment: Tested for concentration required to cause a microscopically detectable alteration of E6SM cell morphology; settings: Homo sapiens; read-out: MIC50; outline: as §3
Vero [21] = experiment: Tested for concentration required to cause a microscopically detectable alteration of Vero cell morphology; settings: Chlorocebus sabaeus; read-out: MIC50; outline: as §3
HEL [22] = experiment: Tested for the concentration required to cause a microscopically detectable alteration of HEL cell morphology; settings: Homo sapiens; read-out: MIC50
E6SM [23] = experiment: The minimum inhibitory concentration required to reduce HSV-1(KOS) virus induced cytopathicity by 50% was measured on E6SM cells; settings: Homo sapiens; outline: as §1
Vero [24] = experiment: The minimum inhibitory concentration required to reduce Arenavirus (Tacaribe) induced cytopathicity by 50% was measured on Vero cells; settings: Chlorocebus sabaeus; outline: as §1
HEL [25] = experiment: The minimum inhibitory concentration required to reduce CMV(AD-169) virus induced cytopathicity by 50% was measured on HEL cells; settings: Homo sapiens; outline: as §1
HEL [26] = experiment: The minimum inhibitory concentration required to reduce VZV(Oka) virus induced cytopathicity by 50% was measured on HEL cells; settings: Homo sapiens; outline: as §1
HeLa [27] = experiment: The minimum inhibitory concentration required to reduce Polio-1 virus induced cytopathicity by 50% in HeLa cells; settings: Homo sapiens; outline: as §1
Vero [28] = experiment: The minimum inhibitory concentration required to reduce Reo-1 virus (ATCC VR-230) induced cytopathicity by 50% was measured in Vero cells; settings: Chlorocebus sabaeus; outline: as §1
HEL [29] = experiment: The minimum inhibitory concentration required to reduce TK-VZV(YS-R) virus induced cytopathicity by 50% was measured on HEL cells; settings: Homo sapiens; outline: as §1
E6SM [30] = experiment: The minimum inhibitory concentration required to reduce TK-HSV-1(VMW 1837) virus induced cytopathicity by 50% in E6SM cells; settings: Homo sapiens; outline: as §1
HEL [31] = experiment: The minimum inhibitory concentration required to reduce TK-VZV(07-1) virus induced cytopathicity by 50% was measured on HEL cells; settings: Homo sapiens; outline: as §1
E6SM [32] = experiment: The minimum inhibitory concentration required to reduce TK HSV-1 (B2006) virus induced cytopathicity by 50% in E6SM cells; settings: Homo sapiens; outline: as §1

SMILES	MIC50 (HeLa [1]) [µg/mL]	Minimum cytotoxic concentration (HeLa [3]) [µg/mL]	MIC50 (HEL [4]) [µg/mL]	MIC50 (MDCK [5]) [µg/mL]	MIC50 (Vero [6]) [µg/mL]	Minimum cytotoxic concentration (MDCK [7]) [µg/mL]	MIC50 (Vero [8]) [µg/mL]	MIC50 (HEL [10]) [µg/mL]	MIC50 (HeLa [12]) [µg/mL]	MIC50 (E6SM [13]) [µg/mL]	MIC50 (E6SM [14]) [µg/mL]	MIC50 (E6SM [15]) [µg/mL]	MIC50 [16] [µg/mL]	MIC50 (Vero [17]) [µg/mL]	MIC50 (Vero [18]) [µg/mL]	MIC50 (MDCK [19]) [µg/mL]	minimum cytotoxic concentration (microscopic alteration of cell morphology) (E6SM [20]) [µg/mL]	Minimum cytotoxic concentration (Vero [21]) [µg/mL]	Minimum cytotoxic concentration (MCC) (HEL [22]) [µg/mL]	MIC50 (E6SM [23]) [µg/mL]	further results
Nc1ncnc2c1ncn2[C@@H]1C[C@H](O)[C@@H](O)[C@H]1O [NORARISTEROMYCIN]	0.2 (≈ 0.796 µM)	> 400	0.03 (≈ 0.119 µM)	> 100	6 (≈ 23.9 µM)	> 400	> 400	> 50	> 400	0.04 (≈ 0.159 µM)	> 400	0.1 (≈ 0.398 µM)	> 200	0.07 (≈ 0.279 µM)	> 400	> 100	> 400	> 400	50	> 400	MIC50 (CCRF-CEM [2]): > 0.16 µg/mL; MIC50 (CCRF-CEM [9]): 0.4 µg/mL (≈ 1.59 µM); MIC50 (CCRF-CEM [11]): > 0.16 µg/mL; MIC50 (Vero [24]): 8 µg/mL (≈ 31.8 µM); MIC50 (HEL [25]): 0.01 µg/mL (≈ 0.0398 µM); MIC50 (HEL [26]): > 50 µg/mL; MIC50 (HeLa [27]): > 400 µg/mL; MIC50 (Vero [28]): 0.7 µg/mL (≈ 2.79 µM)
Nc1nccc2c1ncn2C1CC(O)C(O)C1O (single isomer, unassigned; (-))	2 (≈ 7.99 µM)	> 400	> 40	> 200	> 40	> 200	> 200	> 40	> 400	0.4 (≈ 1.6 µM)	> 400	0.7 (≈ 2.8 µM)	> 150	1 (≈ 4 µM)	> 200	150 (≈ 599 µM)	> 400	> 200	> 200	> 400	MIC50 (HEL [29]): > 40 µg/mL; MIC50 (CCRF-CEM [2]): > 20 µg/mL; MIC50 (CCRF-CEM [9]): 27 µg/mL (≈ 108 µM); MIC50 (CCRF-CEM [11]): > 20 µg/mL; MIC50 (E6SM [30]): 300 µg/mL (≈ 1200 µM); MIC50 (HEL [31]): > 30 µg/mL; MIC50 (Vero [24]): > 40 µg/mL; MIC50 (HEL [25]): > 40 µg/mL; MIC50 (HEL [26]): > 40 µg/mL; MIC50 (HeLa [27]): > 400 µg/mL; MIC50 (Vero [28]): 7 µg/mL (≈ 28 µM); MIC50 (E6SM [32]): 300 µg/mL (≈ 1200 µM)
Nc1ncnc2c1ccn2[C@H]1C[C@@H](O)[C@H](O)[C@@H]1O	300 (≈ 1200 µM)	> 400	> 40	> 200	> 20	> 200	> 200	> 40	> 400	150 (≈ 599 µM)	> 400	70 (≈ 280 µM)	100 (≈ 400 µM)	100 (≈ 400 µM)	> 200	> 200	> 400	> 400	> 200	300 (≈ 1200 µM)	MIC50 (HEL [29]): > 40 µg/mL; MIC50 (CCRF-CEM [2]): > 500 µg/mL; MIC50 (CCRF-CEM [9]): > 500 µg/mL; MIC50 (CCRF-CEM [11]): > 500 µg/mL; MIC50 (E6SM [30]): 300 µg/mL (≈ 1200 µM); MIC50 (HEL [31]): > 40 µg/mL; MIC50 (Vero [24]): > 20 µg/mL; MIC50 (HEL [25]): > 40 µg/mL; MIC50 (HEL [26]): > 40 µg/mL; MIC50 (HeLa [27]): > 400 µg/mL; MIC50 (Vero [28]): > 200 µg/mL; MIC50 (E6SM [32]): 300 µg/mL (≈ 1200 µM)
Nc1ncnc2c1ncn2[C@@H]1C=C(CO)[C@@H](O)[C@H]1O [NEOPLANOCIN A]	2 (≈ 7.6 µM)	1	0.4 (≈ 1.52 µM)	> 4	1 (≈ 3.8 µM)	4	2 (≈ 7.6 µM)	5 (≈ 19 µM)	> 40	0.2 (≈ 0.76 µM)	> 100	2 (≈ 7.6 µM)	> 1.2	0.2 (≈ 0.76 µM)	7 (≈ 26.6 µM)	0.3 (≈ 1.14 µM)	100	40	20	70 (≈ 266 µM)	MIC50 (HEL [29]): 3 µg/mL (≈ 11.4 µM); MIC50 (E6SM [30]): 70 µg/mL (≈ 266 µM); MIC50 (HEL [31]): 4 µg/mL (≈ 15.2 µM); MIC50 (Vero [24]): 1 µg/mL (≈ 3.8 µM); MIC50 (HEL [25]): 0.6 µg/mL (≈ 2.28 µM); MIC50 (HEL [26]): 4 µg/mL (≈ 15.2 µM); MIC50 (HeLa [27]): > 40 µg/mL; MIC50 (Vero [28]): 0.7 µg/mL (≈ 2.66 µM); MIC50 (E6SM [32]): 20 µg/mL (≈ 76 µM)
